Measurements from different studies.
Lines come from different studies, so protocols differ.
Target: Mitogen-activated protein kinase 12 (MAPK12, Homo sapiens, UniProt P53778)
Residues used in one study (P53778 1-367): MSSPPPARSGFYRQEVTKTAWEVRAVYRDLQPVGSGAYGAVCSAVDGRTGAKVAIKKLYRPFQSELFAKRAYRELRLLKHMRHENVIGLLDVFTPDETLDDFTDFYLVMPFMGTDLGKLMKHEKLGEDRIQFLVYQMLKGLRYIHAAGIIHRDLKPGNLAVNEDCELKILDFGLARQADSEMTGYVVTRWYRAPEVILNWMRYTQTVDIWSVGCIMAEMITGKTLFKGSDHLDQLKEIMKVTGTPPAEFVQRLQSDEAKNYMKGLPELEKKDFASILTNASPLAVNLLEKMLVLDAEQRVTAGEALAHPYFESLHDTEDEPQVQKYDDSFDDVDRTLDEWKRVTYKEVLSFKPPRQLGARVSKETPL

For `NS(=O)(=O)c1cc(NC(=O)Cc2ccccc2)ccc1Oc1cccc(Cl)c1`, the remaining binding was 100% (cell-free assay; competition with immobilised ligand; 1 µM).
The remaining activity of `O=C(Nc1cnn(-c2csc(C(=O)NC3COC3)c2)c1)Nc1ccccc1Cl` is reported as 99.4% (enzyme activity; inhibitor; 5 µM).
`Nc1ncnc2occ(-c3ccc(NC(=O)Nc4cc(C(F)(F)F)ccc4F)cc3)c12` has a remaining signal of 0.5% (cell-free assay; inhibitor; 20 µM).
For `CC(C)(O)[C@H]1CC[C@H](Nc2ccc3ncc(-c4cccc(C(F)(F)F)c4)n3n2)CC1`, the remaining activity was 93.8% (enzyme activity; inhibitor; 1 µM).
`CCCOc1ccc(OC)c(F)c1C(=O)c1ccc(C(=O)N[C@@H]2CNC[C@H]2NC(=O)c2ccc3[nH]ncc3c2)cc1` has a remaining activity of 97% (enzyme activity; inhibitor; 10 µM).
For `COc1cc2ncnc(Nc3ccc(Oc4ccccc4)c(C)c3C)c2cc1OC`, the inhibition was 2% (enzyme activity; inhibitor; 1 µM).
The remaining activity of `Cc1cnc(NC2CCOCC2)nc1-n1cnc(C(=O)NC(CN)c2cc(F)cc(Cl)c2)c1` (stereo not shown) is reported as 48% (enzyme activity; inhibitor; radiometric; 1 µM).
For `CN1CCN(c2cnc3c(C4CCN(C(=O)c5ccc(OC(F)(F)F)cc5N)CC4)ncnc3c2)CC1`, the remaining binding was 83% (cell-free assay; competition with immobilised ligand; 1 µM).
`Cc1ccc(NC(=O)c2ccc(C)c(C(F)(F)F)c2)cc1C#Cc1nn(C2CCC(O)CC2)c2ncnc(N)c12` (stereo not shown) gave a remaining signal of 68% (cell-free assay; 10 µM).
`COc1cc(Nc2cnc(C#N)c(O[C@H](C)CN(C)C)n2)ncc1-c1cnn(C)c1` has a remaining activity of 109% (enzyme activity; inhibitor; radiometric; 10 µM).
`CC(C)(C)C(=O)c1sc(NC2CCCCC2)nc1N` gave a remaining activity of 89% (enzyme activity; inhibitor; 10 µM).
`CCS(=O)(=O)c1cc2cc(C[C@@](O)(CC(C)(C)c3ccc(F)cc3C(N)=O)C(F)(F)F)[nH]c2cn1` has a remaining binding of 100% (cell-free assay; competition with immobilised ligand; 1 µM).
`CNC(=O)c1cc(Oc2ccc(NC(=O)Nc3ccc(Cl)c(C(F)(F)F)c3)cc2)ccn1` has a remaining signal of 94.2% (cell-free assay; 0.5 µM).
The remaining binding of `CNC(=O)Nc1ccc2c(c1)CC[C@@]21OC(=O)N(CC(=O)N(Cc2ccc(F)cc2)[C@@H](C)C(F)(F)F)C1=O` is reported as 63% (cell-free assay; competition with immobilised ligand; 1 µM).
The inhibition of `Cc1ccc(Nc2nccc(N(C)c3ccc4c(C)n(C)nc4c3)n2)cc1S(N)(=O)=O` is reported as -5% (enzyme activity; inhibitor; 0.3 µM).
`O=C(NC[C@@H]1[C@H]2CN(C(=O)OCc3cc(C(F)(F)F)cc(C(F)(F)F)c3)C[C@@H]12)c1ccc2[nH]nnc2c1` gave a remaining binding of 100% (cell-free assay; competition with immobilised ligand; 1 µM).
For `N#CCCc1ccc2c(c1)-c1[nH]c3ccc([N+](=O)[O-])cc3c1CC(=O)N2`, the remaining signal was 98.9% (cell-free assay; 0.5 µM).
The remaining binding of `Cn1nc(C(F)(F)F)cc1-c1cnc(N2CCc3cc(S(=O)(=O)Nc4c(F)cc(Cl)cc4F)cc(N4CCCC4=O)c32)nc1` is reported as 83% (cell-free assay; competition with immobilised ligand; 1 µM).
With `Cn1c(=O)n(-c2ccc(C(C)(C)C#N)cc2)c2c3cc(-c4cnc5ccccc5c4)ccc3ncc21` the remaining activity was 101% (enzyme activity; inhibitor; 10 µM).
